HEK293 NFkB inh = lowers PMA/ionomycin-induced NF-kB signal in HEK293 cells. HEK-293 NF-kB luciferase reporter, luminescence. AID 465. inhibition, % at 3 µM. 62,000 tested, 0.21% active;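 active = inhibition above the mean of all tested compounds plus 3 SD, cut at about 40% in these data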
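Signal: luciferase luminescence; Material: HEK-293 cells with stable firefly luciferase reporter driven by four HIV NF-kB elements; Probe or stimulus: PMA with ionomycin; Replication: tested once; Times: 1 h compound pretreatment, then 16 h stimulation at 37 °C, 5% CO2; Benchmarks: DMSO and 10 µM reference inhibitor; Evaluation: per-plate % inhibition versus controls.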
Jurkat viability = cytotoxic compounds reducing Jurkat cell viability | Jurkat E6.1 viability, ATP luminescence, 48 h | inhibition, % at 4 µM | 56,000 tested, 1.2% active | AID 463;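 active = inhibition above the mean inhibition of all tested compounds plus 3 SD, cut at about 28% in these data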
MT1-MMP txn act = activates MT1-MMP transcription. HT1080 MT1-MMP promoter luciferase reporter, luminescence, overnight; hits give high values. activation factor at 10 µM. 86,000 tested, 0.16% active. AID 750;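 active = activation factor of at least 2 for MT1-MMP transcription at 10 µM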
RORA act = activators of human nuclear receptor RORA | activation, % at 10 µM | CHO-K1 Gal4-RORA LBD luciferase reporter, luminescence; percent increase over mock-subtracted basal signal | P35398 | 65,000 tested, 1.5% active;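 active = activation above the mean of all tested compounds plus 3 SD, cut at about 49% in these data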
SF1 activator = activators of human nuclear receptor SF-1; Q13285; CHO-K1 Gal4-SF-1 LBD luciferase reporter; % increase over DMSO SF-1-specific signal; activation, % at 10 µM; 65,000 tested, 1.9% active;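 active = activation above the mean activation of all tested compounds plus 3 SD, cut at about 50% in these data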
Target sequence (Q13285 whole entry, looked up, the tested form may be a part): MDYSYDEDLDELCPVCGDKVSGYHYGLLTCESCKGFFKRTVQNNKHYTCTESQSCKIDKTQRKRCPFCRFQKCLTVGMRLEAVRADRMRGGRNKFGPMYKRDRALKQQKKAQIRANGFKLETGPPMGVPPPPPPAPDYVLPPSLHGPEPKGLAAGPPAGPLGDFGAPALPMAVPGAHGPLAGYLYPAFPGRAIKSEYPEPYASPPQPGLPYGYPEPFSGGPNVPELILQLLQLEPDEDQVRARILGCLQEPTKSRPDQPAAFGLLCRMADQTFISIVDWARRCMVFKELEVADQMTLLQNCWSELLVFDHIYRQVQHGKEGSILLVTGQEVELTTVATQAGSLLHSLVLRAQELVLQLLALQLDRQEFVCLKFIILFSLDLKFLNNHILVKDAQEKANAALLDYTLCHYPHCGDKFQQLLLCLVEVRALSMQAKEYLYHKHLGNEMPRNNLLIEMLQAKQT
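Assay system: CHO-K1 cells co-transfected with Gal4 DBD–human SF-1 LBD, 5xGal4 luciferase reporter; doses: 10 µM only; incubation: 20 h compound exposure at 37 °C after 1 h cell settling; signal: luciferase light emission; evaluation: percent activation versus DMSO; repeats: one test per compound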
Numbers stand for hits; i = inactive; nt = not tested or not shown. Most compounds without a hit are left out; they make up all but 2.9% or so of the library.

SMILES	HEK293 NFkB inh	Jurkat viability	MT1-MMP txn act	RORA act	SF1 activator
CCOC(=O)c1c(C)oc2cc3c(C(=O)OCC)c(C)oc3cc12	nt	nt	i	nt	nt
Cc1ccc(CNC(=O)[C@@H]2C[C@H]2[C@@H](NP(=O)(c2ccccc2)c2ccccc2)c2ccccc2)o1	nt	nt	i	nt	nt
CN(C=O)CP(=O)(O)CN1CCCCC1	nt	nt	i	nt	nt
O=C(O)CCc1nc(-c2ccc(Cl)cc2)no1	i	i	nt	i	i
COc1ccccc1-c1cc(C(=O)NC(C)C)no1	i	i	i	i	69
COCCn1c(C)cc(C(=O)CSc2n[nH]c(N)n2)c1C	i	i	i	i	i
CN(C)C(=O)[C@H]1C[C@@H]1[C@H](NC(=O)CNC(=O)[C@@H]1CCCN1C(=O)[C@H]1C[C@@H]1[C@H](NC(=O)OCc1ccccc1)c1ccccc1)c1ccccc1	nt	nt	i	nt	nt
O=C(Nc1ccccc1)OCCOc1ccccc1	i	i	i	i	i
CCOC(=O)Cc1c(C)nc2c(-c3cccc(Br)c3)c[nH]n2c1=O	i	i	i	i	i
Cc1cccn2c(=O)c3cc(C(=O)N4CCc5ccccc5C4)n(C)c3nc12	i	i	i	i	i
CC(C)(C)c1cc(NC(=O)CCSc2nnc3ccccn23)cc(C(C)(C)C)c1	nt	nt	i	nt	nt
O=C(Cc1cn2ccsc2n1)Nc1nc2c(s1)CN(Cc1ccccc1)CC2	i	i	i	i	i
CC(C)Oc1ccccc1C1CC(=O)Nc2cc3c(cc21)OCCO3 (stereo not drawn)	i	98	i	i	i
CCn1c(SCC(=O)c2cccs2)nnc1-c1ccco1	i	i	i	i	54
O=C(Nc1ccccc1)c1cnc[nH]1	i	i	i	i	57
Cc1ccc(Oc2ccc(NC(=O)c3ccco3)cc2)cc1	i	i	i	i	73
CCn1c(=O)c(C(=O)Nn2c(C)nc3ccccc3c2=O)c(O)c2ccccc21	i	i	i	i	i
COc1ccccc1-c1cc(C(=O)Nc2cc(C)nn2-c2ccccc2)no1	i	89	i	i	i
COc1cccc(C2CC(=O)Nc3cc4c(cc32)OCCO4)c1OC(C)C (stereo not drawn)	i	i	i	i	i
CC(C)(CC(=O)O)Cc1nc(-c2ccc(Cl)cc2)no1	i	i	i	i	63
Cc1oc2cc3c(C(=O)OCCN(C)C)c(C)oc3cc2c1C(=O)OCCN(C)C	78	i	nt	i	i
CCOc1ccc(NC(=O)c2oc3ccccc3c2NC(=O)C(C)C)cc1	i	i	i	i	i
Cc1ccc2nc(SC(C)C(=O)N3CCCC3)[nH]c2c1 (stereo not drawn)	i	i	i	i	i
Cc1ccc(NC(=O)Nc2cccs2)cc1	i	nt	i	54	i
Cc1cc(C)cc(NC(=O)NC2CCN(CC(=O)Nc3c(C)cc(C)cc3C)CC2)c1	nt	nt	i	nt	nt
SMILES	HEK293 NFkB inh	Jurkat viability	MT1-MMP txn act	RORA act	SF1 activator
CC(=O)N1CCc2c(sc(NC(=O)c3ccc(S(=O)(=O)N(C)C)cc3)c2C#N)C1	i	i	i	i	i
CCn1nccc1C(=O)Nc1cc(Cl)ccc1Cl	i	i	i	i	i
O=c1cc(CSc2nnnn2-c2ccccc2)[nH]c2[nH]n(-c3ccccc3)c(=O)c12	i	i	i	i	i
CCOc1ccc(NS(=O)(=O)c2ccc3c(c2)oc(=O)n3C)cc1	i	i	i	i	i
Cc1cc(NC(=O)c2oc3ccccc3c2C)ccc1-n1cnnn1	i	i	i	86	i
CCn1nccc1C(=O)Nc1ccc(Cl)cc1Cl	i	i	i	i	67
O=c1c2ccccc2ncn1Cc1nc2ccccc2s1	i	nt	i	i	i
CN(CCc1ccccn1)Cc1ccc(Cl)cc1Cl	i	i	nt	i	i
COc1ccc(-c2cc(C(=O)Nc3cc(C)nn3-c3ccccc3)no2)cc1	nt	nt	i	nt	nt
COC(=O)N1C2(C=CC1(C)C(=O)NCc1ccccn1)CCCCC2 (stereo not drawn)	nt	nt	i	nt	nt
Cn1c(NC(=O)CCC2CCCCC2)cc(=O)n(C)c1=O	i	i	i	i	92
COC(=O)c1cccc(C23CC4(C2)[C@H](CN(CC2CCCCC2)[C@@H]4c2ccccc2)C3c2ccc(Cl)nc2)c1 (stereo partly drawn)	nt	nt	i	nt	nt
COc1ccccc1-c1cc(C(=O)NC(C)c2ccccc2)no1 (stereo not drawn)	i	i	i	i	i
COCCNC(=O)c1cc(-c2ccccc2OC)on1	i	i	i	52	71
CCN(CC)C(=O)CCCOc1ccc(Cl)cc1Cl	i	i	i	54	i
CCN(CC)C(=O)Oc1ccc2c(=O)c(-c3ccc(OC)cc3)coc2c1	i	i	i	69	71
Cn1c(=O)oc2cc(S(=O)(=O)N3CCCc4ccccc43)ccc21	i	91	i	i	i
Nc1nc(Nc2cccc(F)c2)nc2ccccc12	i	nt	i	i	67
Cc1oc(-c2ccccc2Cl)nc1CSCC(=O)N1CCCC1	87	39	i	i	i
CNC(=O)c1c(NC(=O)c2nc3ccccc3s2)sc2c1CCC2	i	i	i	96	72
Cc1ccc(NC(=O)c2ccc(OC(=O)c3ccco3)cc2)cc1	i	i	i	51	52
COc1cccc2c(=O)c(C(=O)NCc3cccs3)c[nH]c12	i	i	i	i	119
COc1ccc2c(=O)c(-c3ccccc3C)c(C)oc2c1	nt	nt	i	nt	nt
Cc1cccc2[nH]c(-c3ccc(NC(=O)c4ccco4)cc3)nc12	i	i	i	i	74
COC(=O)[C@@]1(Cc2ccccc2)[C@H]2c3cc(C(=O)N(C)C)n(CCN4CCNC4=O)c3C[C@H]2CN1C(=O)c1ccccc1	nt	nt	i	nt	nt
SMILES	HEK293 NFkB inh	Jurkat viability	MT1-MMP txn act	RORA act	SF1 activator
COc1cc(OC)c(C2=NOC(C(=O)O)C2)cc1Cl (stereo not drawn)	i	i	i	i	i
Oc1ccccc1-c1nnc(SCCN2CCOCC2)n1Cc1ccccc1	i	78	i	i	i
N#CC1=C(SCC(=O)c2ccccc2)NC2=C(C(=O)CCC2)C1c1ccco1 (stereo not drawn)	nt	nt	i	174	100
Cc1ccc(-c2nnc(SCC(=O)N3CCCC3)o2)cc1C	i	i	i	58	i
COC(=O)c1[nH]c2ccc(Br)cc2c1NC(=O)CN1CCCc2ccccc21	nt	nt	i	nt	nt
COc1cc(NC(=O)c2nccnc2C(=O)O)cc(OC)c1	i	i	i	i	i
CCc1ccc(NC(=O)Nc2cccs2)cc1	i	i	i	i	i
C=CCSc1n[nH]c(-c2ccc(OC)cc2)n1	i	i	i	63	68
Cc1nc2ccc(NC(=O)N3CCCCC3)cc2s1	i	i	i	i	54
CC1(c2ccc(Cl)c(Cl)c2)NC(=S)N2C1NC(=S)N2c1ccccc1 (stereo not drawn)	nt	nt	i	nt	nt
Cn1nccc1C(=O)OCC(=O)Nc1nc(-c2ccccc2)cs1	i	i	i	i	50
C=CC[n+]1c(-c2ccc(OC)c(OC)c2)csc1NNC(=O)Nc1ccccc1	nt	nt	i	nt	nt
CCOc1ccc(N(CC)S(=O)(=O)c2ccc3c(c2)oc(=O)n3C)cc1	i	66	i	i	i
Cc1ccc(N(CC(O)COCc2ccco2)S(=O)(=O)c2ccc(C)cc2)cc1 (stereo not drawn)	i	i	i	i	i

Bioassay records: PubChem, several laboratories
